In ChEMBL document CHEMBL1275350, “First in class, potent, and orally bioavailable NADPH oxidase isoform 4 (Nox4) inhibitors for the treatment of idiopathic pulmonary fibrosis” (J Med Chem, 2010):
pKi: −log10 of the molar value.

Assays:
NADPH oxidase 4 = molecular target: T1, NADPH oxidase 4 (Homo sapiens, UniProt Q9NPH5); test: Inhibition of human NOX4 overexpressed in T-REx-293 cell membrane assessed as ROS production by cell free assay in presence of NADPH; conditions: in the assay text read “T-REx-293 cell membrane” for “human PMN cell membrane”
T1 sequence (Q9NPH5 whole entry): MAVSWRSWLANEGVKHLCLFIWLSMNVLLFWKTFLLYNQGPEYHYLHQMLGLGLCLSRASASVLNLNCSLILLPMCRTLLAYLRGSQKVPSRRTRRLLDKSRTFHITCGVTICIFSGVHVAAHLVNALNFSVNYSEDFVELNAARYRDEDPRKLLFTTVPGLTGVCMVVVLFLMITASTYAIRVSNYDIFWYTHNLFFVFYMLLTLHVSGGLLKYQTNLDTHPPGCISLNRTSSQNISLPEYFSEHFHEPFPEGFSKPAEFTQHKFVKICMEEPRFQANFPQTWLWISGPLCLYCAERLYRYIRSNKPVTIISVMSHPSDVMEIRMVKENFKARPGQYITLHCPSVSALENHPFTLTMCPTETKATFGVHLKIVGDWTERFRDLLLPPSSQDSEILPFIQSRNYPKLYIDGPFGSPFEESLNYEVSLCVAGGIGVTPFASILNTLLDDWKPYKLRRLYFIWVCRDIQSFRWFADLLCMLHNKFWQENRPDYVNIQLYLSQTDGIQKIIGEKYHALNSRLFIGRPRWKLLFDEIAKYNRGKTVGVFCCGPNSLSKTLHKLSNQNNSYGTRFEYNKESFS
Summary of the method: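 hNOX4 T-REx-293 cells induced with tetracycline (1 μg/mL, 24 h), sonicated in sucrose/NaCl/EGTA PBS buffer pH 7.4, membranes taken from a sucrose gradient. NADPH-triggered ROS measured by Amplex Red/HRP in PBS, with compound at 1 nM–100 μM, 20 min at 37 °C. Ki by Cheng-Prusoff from ≥3 triplicate experiments.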

[1] = Intrinsic clearance in Sprague-Dawley rat liver microsomes assessed per mg of protein at 0.5 uM; format: ADME, Microsome
Summary of the method: (§1)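 Phase I stability assay in pooled liver microsomes (human: male and female; rat: male Sprague-Dawley). Microsomes at 0.5 mg/mL final in 0.1 M phosphate pH 7.4. Compound 0.5 μM final, 0.25% DMSO. Preincubated at 37 °C, reaction started with 1 mM NADPH. Sampled at 0, 5, 15, 30 and 45 min, with a 45 min minus-NADPH control. Methanol quench with internal standard, LC/MS-MS, intrinsic clearance calculated.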

[2] = Permeability across human Caco-2 cell membrane at 10 uM after 2 hrs; format: ADME, cell-based
Summary of the method: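 Caco-2 monolayers grown 20 days in DMEM, used when TEER >800 Ω·cm2. Dosed at 10 μM final in HBSS pH 6.5 with 1% DMSO, apical-to-basolateral and basolateral-to-apical. Incubated 2 h at 37 °C, both compartments sampled, LC-MS/MS with five-point calibration. Papp = (dQ/dt)/(C0A).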

[3] = Intrinsic clearance in human liver microsomes assessed as per mg of protein at 0.5 uM; format: ADME, Microsome; summary of the method: as §1
[4] = AUC (infinity) in Sprague-Dawley rat at 10 mg/kg, po; format: ADME, organism-based; design: time infinity, dose 10 mg/kg, route oral; conditions: plasma
Summary of the method: (§2)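 Parallel design with six male rats: three given 5 mg/kg iv in EDPW (10% EtOH, 10% DMA, 30% PG, 50% water), three given 10 mg/kg orally in aqueous 0.5% CMC with 0.25% Tween 20. Carotid cannula blood sampled up to 24 h. Plasma levels by LC/MS/MS (LLOQ 1.00 ng/mL). Noncompartmental analysis.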

[5] = Oral bioavailability in Sprague-Dawley rat at 10 mg/kg; format: ADME, organism-based; conditions: in vivo
Summary of the method: (§3)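 Parallel design in male rats, three per group. Group 1: 5 mg/kg iv in EDPW (10% EtOH, 10% DMA, 30% PG, 50% water). Group 2: 10 mg/kg oral in aqueous 0.5% CMC with 0.25% Tween 20. Carotid cannula blood drawn up to 24 h. Plasma measured by LC/MS/MS (LLOQ 1.00 ng/mL), noncompartmental analysis.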

[6] = Cmax in Sprague-Dawley rat at 10 mg/kg, po; format: ADME, organism-based; design: dose 10 mg/kg, route oral; conditions: in vivo; summary of the method: as §2
[7] = Tmax in Sprague-Dawley rat at 10 mg/kg, po; format: ADME, organism-based; design: dose 10 mg/kg, route oral; conditions: in vivo; summary of the method: as §3
[8] = Half life in Sprague-Dawley rat at 10 mg/kg, po; format: ADME, organism-based; design: dose 10 mg/kg, route oral; conditions: in vivo; summary of the method: as §2
[9] = AUC (infinity) in Sprague-Dawley rat at 5 mg/kg, iv; format: ADME, organism-based; design: time infinity, dose 5 mg/kg, route intravenous; conditions: plasma; summary of the method: as §2
[10] = Cmax in Sprague-Dawley rat at 5 mg/kg, iv; format: ADME, organism-based; design: dose 5 mg/kg, route intravenous; conditions: in vivo; summary of the method: as §2
[11] = Clearance in Sprague-Dawley rat at 10 mg/kg, po; format: ADME, organism-based; design: dose 10 mg/kg, route oral; conditions: in vivo; summary of the method: as §2
[12] = Half life in Sprague-Dawley rat at 5 mg/kg, iv; format: ADME, organism-based; design: dose 5 mg/kg, route intravenous; conditions: in vivo; summary of the method: as §2
[13] = Clearance in Sprague-Dawley rat at 5 mg/kg, iv; format: ADME, organism-based; design: dose 5 mg/kg, route intravenous; conditions: in vivo; summary of the method: as §2
[14] = Volume of distribution at steady state in Sprague-Dawley rat at 5 mg/kg, iv; format: ADME, organism-based; design: dose 5 mg/kg, route intravenous; conditions: in vivo, read-out: Vdss; summary of the method: as §3

Cn1c(COc2ccc(F)cc2)c2c(=O)n(-c3ccccc3Cl)[nH]c2cc1=O
pKi (NADPH oxidase 4): 6.94 | microsomal CLint at 0.5 µM [1]: 125 µL/min/mg | Papp at 2 h, 10 µM [2]: 35.5 ×10⁻⁶ cm/s | microsomal CLint at 0.5 µM [3]: 49.3 µL/min/mg | AUC(0-inf) [4]: 3630 ng·h/mL | bioavailability [5]: 28% | Cmax [6]: 558 ng/mL | Tmax [7]: 1.17 h | half-life [8]: 3.03 h | AUC(0-inf) [9]: 6530 ng·h/mL | Cmax [10]: 30400 ng/mL | CL/F [11]: 48.7 mL/min/kg | half-life [12]: 3.47 h | clearance [13]: 12.8 mL/min/kg | Vd [14]: 0.8 L/kg

Cn1c(COCc2ccccc2Cl)c2c(=O)n(-c3ccccc3Cl)[nH]c2cc1=O
pKi (NADPH oxidase 4): 7.09 | microsomal CLint at 0.5 µM [1]: 210 µL/min/mg | Papp at 2 h, 10 µM [2]: 62.6 ×10⁻⁶ cm/s | microsomal CLint at 0.5 µM [3]: 212 µL/min/mg

Cc1c2c(=O)n(-c3ccccc3Cl)[nH]c2cc(=O)n1Cc1ccc(S(N)(=O)=O)cc1
pKi (NADPH oxidase 4): 6.59

CC(=O)n1c2cc(=O)n(Cc3cccnc3)c(C)c2c(=O)n1-c1ccccc1C
pKi (NADPH oxidase 4): 6.40

Cc1c2c(=O)n(CCc3ccccc3)[nH]c2cc(=O)n1Cc1ccccn1
pKi (NADPH oxidase 4): 6.48

Cc1c2c(=O)n(-c3ccccc3)[nH]c2cc(=O)n1Cc1ccc2c(c1)OCO2
pKi (NADPH oxidase 4): 5.26

Cc1c2c(=O)n(-c3ccccc3Cl)[nH]c2cc(=O)n1CCN(C)C
pKi (NADPH oxidase 4): 6.63

Cc1c2c(=O)n(-c3ccccc3Cl)[nH]c2cc(=O)n1CCCC(=O)N1CCN(C)CC1
pKi (NADPH oxidase 4): 6.37

Cc1c2c(=O)n(Cc3ccccc3)[nH]c2cc(=O)n1Cc1ccccn1
pKi (NADPH oxidase 4): 6.33

Cc1c2c(=O)n(-c3ccccc3Cl)[nH]c2cc(=O)n1Cc1ccc(CN2CCN(C)CC2)cc1
pKi (NADPH oxidase 4): 6.29

Cc1c2c(=O)n(-c3ccc(F)cc3Cl)[nH]c2cc(=O)n1Cc1ccccn1
pKi (NADPH oxidase 4): 6.63 | microsomal CLint at 0.5 µM [1]: 84.2 µL/min/mg | Papp at 2 h, 10 µM [2]: 13.4 ×10⁻⁶ cm/s | microsomal CLint at 0.5 µM [3]: 37.6 µL/min/mg

Cc1c2c(=O)n(-c3nc4ccccc4s3)[nH]c2cc(=O)n1CCc1c[nH]cn1
pKi (NADPH oxidase 4): 5.33

Cc1c2c(=O)n(-c3ccc(S(=O)(=O)N4CCN(C)CC4)cn3)[nH]c2cc(=O)n1C
pKi (NADPH oxidase 4): 5.85

COCCn1[nH]c2cc(=O)n(Cc3ccccn3)c(C)c2c1=O
pKi (NADPH oxidase 4): 6.50

Cc1c2c(=O)n(CCN3CCOCC3)[nH]c2cc(=O)n1Cc1ccccn1
pKi (NADPH oxidase 4): 6.35

Cc1c2c(=O)n(-c3ccccc3)n(Cc3ccc(F)cc3)c2cc(=O)n1CCc1c[nH]c2ccccc12
pKi (NADPH oxidase 4): < 4.52

O=c1c2c(COCc3ccccc3)n(Cc3cnccn3)c(=O)cc2[nH]n1-c1ccccc1Cl
pKi (NADPH oxidase 4): 7.02 | microsomal CLint at 0.5 µM [1]: 49.5 µL/min/mg | Papp at 2 h, 10 µM [2]: 78.6 ×10⁻⁶ cm/s | microsomal CLint at 0.5 µM [3]: 32.4 µL/min/mg | AUC(0-inf) [4]: 8930 ng·h/mL | bioavailability [5]: 29% | Cmax [6]: 6080 ng/mL | Tmax [7]: 0.25 h | half-life [8]: 2.38 h | AUC(0-inf) [9]: 15400 ng·h/mL | Cmax [10]: 36800 ng/mL | CL/F [11]: 20 mL/min/kg | half-life [12]: 3.14 h | clearance [13]: 5.5 mL/min/kg | Vd [14]: 0.35 L/kg

Cc1c2c(=O)n(-c3nc4ccccc4s3)n(Cc3ccccc3Cl)c2cc(=O)n1N1CCOCC1
pKi (NADPH oxidase 4): < 4.52

Cn1c(-c2ccccc2F)c2c(=O)n(-c3ccccc3Cl)[nH]c2cc1=O
pKi (NADPH oxidase 4): 6.89

CCOCCCn1c(C)c2c(=O)n(-c3ccccc3Cl)n(Cc3ccccn3)c2cc1=O
pKi (NADPH oxidase 4): < 4.52

Cc1c2c(=O)n(-c3ccccc3Cl)[nH]c2cc(=O)n1CC#Cc1ccccc1
pKi (NADPH oxidase 4): 6.80 | microsomal CLint at 0.5 µM [1]: 178 µL/min/mg

Cc1c2c(=O)n(-c3ccc4nncn4n3)[nH]c2cc(=O)n1Cc1cccc(Oc2ccccc2)c1
pKi (NADPH oxidase 4): < 4.52

COc1cccc(CC(=O)n2c3cc(=O)n(Cc4cccnc4)c(C)c3c(=O)n2-c2ccccc2)c1
pKi (NADPH oxidase 4): 6.55

Cc1c2c(=O)n(Cc3ccc(Cl)cc3)[nH]c2cc(=O)n1Cc1ccccn1
pKi (NADPH oxidase 4): 6.59

CN(Cc1c2c(=O)n(-c3ccccc3Cl)[nH]c2cc(=O)n1CCc1ccccn1)c1ccccc1
pKi (NADPH oxidase 4): 6.76

Cc1c2c(=O)n(-c3ccccc3)n(Cc3ccccc3Cl)c2cc(=O)n1CCCN1CCCC1=O
pKi (NADPH oxidase 4): < 4.52

Cc1c2c(=O)n(-c3ccccc3Cl)[nH]c2cc(=O)n1CCCO
pKi (NADPH oxidase 4): 6.25

Cc1c2c(=O)n(C)[nH]c2cc(=O)n1Cc1ccccn1
pKi (NADPH oxidase 4): 6.41
